A short description of series [1]: Cytotoxicity activity against human MDA435 cells. To be noted: MDA-MB-435.
The next series relates to Aspergillus fumigatus. Put plainly: Antimicrobial activity against Aspergillus fumigatus SNB-AF1 after 24 hrs. Conditions: SNB-AF1, 24 h.
The subject of another series is Candida parapsilosis. Put plainly: Antimicrobial activity against Candida parapsilosis ATCC 22019 after 24 hrs. Conditions: Lodderomyces parapsilosis, ATCC 22019, 24 h.
Series [2] in a line: Selectivity index, ratio of IC50 for human MRC5 cells to IC50 for Aspergillus […] SNB-AF1.
The test system of another series is MRC5. Put plainly: Cytotoxicity activity against human MRC5 cells. The series is classed as cell-based. The essentials:
(§1)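 IC50 in μM against KB (nasopharyngeal epidermoid carcinoma) and MRC5 (normal fetal lung) cells, with taxotere as the positive control.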

A further series deals with KB. Kind of series: Cytotoxicity activity against human KB cells. The series is classed as functional, cell-based. Summed up: as §1
A further series concerns Trichophyton rubrum. Put plainly: Antimicrobial activity against Trichophyton rubrum SNB-TR1 after 5 days. The series is classed as functional. To be noted: SNB-TR1, 120 h. The essentials:
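MIC against the dermatophyte T. rubrum, with itraconazole as the reference drug.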

Series [3] in a line: Selectivity index, ratio of IC50 for human MRC5 cells to IC50 for Candida albicans ATCC 10231.
The nature of series [4]: Selectivity index, ratio of IC50 for human MRC5 cells to IC50 for Trichophyton rubrum SNB-TR1.
In the next series the test system is Candida albicans. Put plainly: Antimicrobial activity against Candida albicans ATCC 10231 after 24 hrs. Conditions: ATCC 10231, 24 h.
The subject of a further series is Staphylococcus aureus. Put plainly: Antimicrobial activity against Staphylococcus aureus ATCC 29213 after 24 hrs. The series is classed as functional. Conditions: ATCC 29213, 24 h.
Series [5] is described as follows: Selectivity index, ratio of IC50 for human MRC5 cells to IC50 for Staphylococcus aureus ATCC 29213.
The nature of series [6]: Selectivity index, ratio of IC50 for human MRC5 cells to IC50 for Escherichia coli ATCC 25922.
Series [7] is described as follows: Selectivity index, ratio of IC50 for human MRC5 cells to IC50 for Candida parapsilosis ATCC 22019.
Another series concerns Escherichia coli. Kind of series: Antimicrobial activity against Escherichia coli ATCC 25922 after 24 hrs. The series is classed as functional.

pIC50: −log10 of the molar value. ≈ marks a conversion by molar mass, not a printed value.

One may read the pIC50 as the IC50 on a negative log10 scale, so that one unit is a factor of ten. The low end stands for a high IC50, the high end for a low IC50. By MIC is commonly meant the lowest concentration that inhibits growth of the organism.

For the molecule `CC(C)=CCC/C(C)=C/CC/C(C)=C/Cc1c(O)c(Cl)c(C)c(C(=O)O)c1O`, the pIC50 in series [1] is 4.82; in the series with MRC5, 4.71; in the series with KB, 4.44. Moreover, the MIC against Aspergillus fumigatus came to 64 mg/L (≈ 157 µM); in the series on Candida parapsilosis, 16 mg/L (≈ 39.3 µM); against Trichophyton rubrum, 8 mg/L (≈ 19.7 µM); in the series with Candida albicans, 16 mg/L (≈ 39.3 µM); in the series with Staphylococcus aureus it was 4 mg/L (≈ 9.83 µM); in the series with Escherichia coli (ATCC 25922, 24 h), 1 mg/L (≈ 2.46 µM). Besides, the “Selectivity Index” value in [2] amounted to 0.1; in series [4], 1. The selectivity ratio in series [3] amounted to 0.5; in series [5], 2; in series [6], 8; in series [7], 0.5.
On to `CCC(C)n1ncn(-c2ccc(N3CCN(c4ccc(OCC5COC(Cn6cncn6)(c6ccc(Cl)cc6Cl)O5)cc4)CC3)cc2)c1=O` (configuration not stated) [ITRACONAZOLE], for which the MIC came out at 0.5 mg/L (≈ 0.709 µM) against Aspergillus fumigatus and 0.03 mg/L (≈ 0.0425 µM) in the series with Trichophyton rubrum.
Turning to `Cc1onc(-c2ccccc2)c1C(=O)N[C@@H]1C(=O)N2[C@@H]1SC(C)(C)[C@@H]2C(=O)O` [OXACILLIN], the minimum inhibitory concentration (MIC) with Staphylococcus aureus came out at 0.5 mg/L (≈ 1.25 µM).
Regarding `CC(=O)O[C@@]12CO[C@@H]1C[C@H](O)[C@@]1(C)C(=O)[C@H](O)C3=C(C)[C@@H](OC(=O)[C@H](O)[C@@H](NC(=O)OC(C)(C)C)c4ccccc4)C[C@@](O)([C@@H](OC(=O)c4ccccc4)[C@H]21)C3(C)C` [DOCETAXEL], the values for the negative logarithm of the IC50 (pIC50) with MRC5 and with KB were 9.30 and 9.70, respectively.
For the molecule `CC(C)=CCC/C(C)=C/CCC(C)(O)C1Cc2c(O)c(C=O)c(C)c(Cl)c2O1` (configuration not stated), the results for the negative logarithm of the IC50 (pIC50) (in [1]; with MRC5; in the series on KB) were 4.79, 4.82 and 4.78, respectively. Further, the MIC is over 128 mg/L against Aspergillus fumigatus; 128 mg/L (≈ 315 µM) in the series with Candida parapsilosis; 128 mg/L (≈ 315 µM) against Trichophyton rubrum; 128 mg/L (≈ 315 µM) in the series on Candida albicans; 128 mg/L (≈ 315 µM) in the series on Staphylococcus aureus; 64 mg/L (≈ 157 µM) against Escherichia coli (ATCC 25922, 24 h).
For the molecule `CC(C)=CCCC(C)(O)CCC/C(C)=C/Cc1c(O)c(Cl)c(C)c(C(=O)O)c1O` (configuration not stated), the negative logarithm of the IC50 (pIC50) in series [1] was 5.31; in the series on MRC5 it was 4.86; in the series on KB it was 4.55. Besides, the MIC against Aspergillus fumigatus was 32 mg/L (≈ 75.3 µM); against Candida parapsilosis, 32 mg/L (≈ 75.3 µM); with Trichophyton rubrum, 4 mg/L (≈ 9.41 µM); against Candida albicans, 32 mg/L (≈ 75.3 µM); against Staphylococcus aureus, 32 mg/L (≈ 75.3 µM); against Escherichia coli (ATCC 25922, 24 h) it was 8 mg/L (≈ 18.8 µM). The “Selectivity Index” value in series [2] is given as 0.2; in [4], 1.5. The selectivity ratio came out at 0.2 in series [3], 0.2 in [5], 0.7 in [6] and 0.2 in series [7].
`OC(Cn1cncn1)(Cn1cncn1)c1ccc(F)cc1F` [FLUCONAZOLE]: the minimum inhibitory concentration (MIC) against Candida parapsilosis and against Candida albicans was 4 mg/L (≈ 13.1 µM) in each case.
In the case of GENTAMICIN, in the series on Escherichia coli, inhibition of growth (MIC) required 8 mg/L.
Turning to `C/C(=C\Cc1c(O)c(Cl)c(C)c(C(=O)O)c1O)CC/C=C(\C)CCCC(C)(C)O`, the negative-log IC50 (pIC50) is 4.37 in series [1], 4.21 in the series on MRC5 and 4.33 with KB. The minimum inhibitory concentration (MIC) with Aspergillus fumigatus stood at 128 mg/L (≈ 301 µM); against Candida parapsilosis, 16 mg/L (≈ 37.7 µM); in the series with Trichophyton rubrum, 32 mg/L (≈ 75.3 µM); against Candida albicans, 16 mg/L (≈ 37.7 µM); in the series with Staphylococcus aureus it was 32 mg/L (≈ 75.3 µM); in the series on Escherichia coli (ATCC 25922, 24 h), 8 mg/L (≈ 18.8 µM). For the same molecule, the entries for the “Selectivity Index” value in series [2] and in series [4] were 0.2 and 0.8, respectively. Besides, the selectivity ratio in series [3] stood at 1.6; in [5], 0.8; in series [6], 3.3; in [7], 1.6.

The values above are taken from ChEMBL document CHEMBL3352767, “Antibacterial ilicicolinic acids C and D and ilicicolinal from Neonectria discophora SNB-CN63 isolated from a termite nest” (J Nat Prod, 2015).
